Measured values from ChEMBL document CHEMBL3585262, “(-)-α-Bisabolol, a Promising Oral Compound for the Treatment of Visceral Leishmaniasis” (J Nat Prod, 2015).
Calls of active or inactive are those of the source. No cut-off for these calls is given here.

Legend:
L929 [1] = assay: (§1) Selectivity index, ratio of CC50 for mouse L929 cells to IC50 for Leishmania infantum MHOM/ES/2007/DP532JFJ; assay type: functional
Leishmania infantum [2] = assay: Antileishmanial activity against Leishmania infantum promastigotes infected in ICR (CD1) mouse assessed as reduction in parasite load in spleen at 104 mg Sb'v/kg, ip treated 28 days after infection for 14 days by real-time PCR relative to control; assay type: functional, organism-based
Leishmania infantum [3] = assay: Antileishmanial activity against Leishmania infantum promastigotes infected in ICR (CD1) mouse assessed as parasite load in spleen at 104 mg Sb'v/kg, ip dosed daily starting 28 days after infection for 14 days by real-time PCR; assay type: functional, organism-based
L929 [4] = assay: (§2) Selectivity index, ratio of CC50 for mouse L929 cells to IC50 for Leishmania donovani MHOM/IN/00/LEM138; assay type: functional
Leishmania infantum [5] = assay: Antileishmanial activity against Leishmania infantum promastigotes infected in ICR (CD1) mouse assessed as parasite load in liver at 104 mg Sb'v/kg, ip dosed daily starting 28 days after infection for 14 days by real-time PCR; assay type: functional, organism-based
Leishmania infantum [6] = assay: Antileishmanial activity against Leishmania infantum promastigotes infected in ICR (CD1) mouse assessed as reduction in parasite load in liver at 104 mg Sb'v/kg, ip dosed daily starting 28 days after infection for 14 days by real-time PCR relative to control; assay type: functional, organism-based
Leishmania infantum [7] = assay: Antileishmanial activity against Leishmania infantum promastigotes infected in ICR (CD1) mouse assessed as reduction in parasite load in spleen at 200 mg/kg, po dosed daily starting 28 days after infection for 14 days by real-time PCR co-treated with 104 mg Sb'v/kg/day, ip meglumine antimoniate for 14 days; assay type: functional, organism-based
In short: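 Female 4–6-week-old Balb/c mice received 10^7 stationary-phase L. infantum promastigotes ip, in groups of seven. From day 28 they were dosed orally each day for 14 days in olive oil; meglumine antimoniate 104 mg SbV/kg was given ip. Spleen and liver load was measured by L. infantum-specific qPCR in triplicate against a calibration curve, as parasites/mg, and reduction was taken versus untreated mice.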

[8] = (§3) Cytotoxicity against mouse L929 cells after 72 hrs by trypan blue assay; assay type: cell-based; settings: L929 cells
In short: (§4)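 L929 fibroblasts were plated at 5 × 10^4/well in RPMI-1640 with 10% FBS at 37 °C, 5% CO2. They were exposed to 25–1000 μM compound, with diluent controls, for 72 h. Cells were mixed 1:1 with 0.4% trypan blue and live and dead cells counted in a hemocytometer. Survival was expressed relative to controls and CC50 approximated.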

[9] = Cytotoxicity against mouse J774.G8 cells assessed as reduction in cell viability incubated for 24 hrs by MTT assay; assay type: cell-based
[10] = Toxicity in po dosed rat; assay type: organism-based; settings: in vivo
[11] = as §1; assay type: functional
Mus musculus [12] = assay: Toxicity in Balb/c mouse assessed as changes in plasma enzymatic changes at 50 and 200 mg/kg, po; settings: in vivo
Mus musculus [13] = assay: Toxicity in ICR (CD1) mouse assessed as histological changes at 200 mg/kg, po; assay type: organism-based; settings: in vivo
In short: (§5)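 Mice were given daily oral doses of 50, 200 or 1000 mg/kg in olive oil for 14 days, alongside a noninfected healthy reference group. Animals were weighed weekly and checked for stress, pain, cutaneous signs and diarrhea. After sacrifice, spleen and liver were weighed, plasma biochemical and enzymatic values were assessed, and tissue sections were examined by light microscopy.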

Leishmania infantum [14] = assay: Antileishmanial activity against Leishmania infantum MHOM/ES/2007/DP532JFJ infected in mouse BMDM cells assessed as reduction in infection at 150 uM after 48 hrs; assay type: functional
In short: (§6)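 Mouse bone-marrow macrophages were differentiated with L929-conditioned medium and plated with coverslips. They were infected with stationary-phase promastigotes at a 10:1 parasite:macrophage ratio. Compound (25–1000 μM, 0.5% DMSO) was added for 48 h, at least in triplicate. Cells were Giemsa-stained and the percentage infected (≥1 amastigote) was counted by microscopy. Reduction was calculated relative to untreated or diluent wells.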

Leishmania infantum [15] = assay: Antileishmanial activity against Leishmania infantum MHOM/ES/2007/DP532JFJ infected in mouse BMDM cells assessed as reduction in intracellular amastigotes after 48 hrs; assay type: functional, organism-based
In short: (§7)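 Bone-marrow-derived macrophages from ICR (CD-1) mice, differentiated with L929-conditioned medium, plated 4 × 10^6 per well on coverslips and allowed to adhere 1 day. Infected with stationary-phase promastigotes at 10:1 parasite/macrophage, then exposed to 25–1000 μM for 48 h (0.5% DMSO). Giemsa-stained, infection percentage counted by microscopy. IC50 from linear regression of infection reduction; at least triplicate.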

Mus musculus [16] = assay: Toxicity in Balb/c mouse assessed as histological changes at 50 mg/kg, po; settings: in vivo
[17] = Cytotoxicity against human skin fibroblast cells; assay type: cell-based
[18] = as §2; assay type: functional
[19] = Cytotoxicity against ICR(CD1) BMDM assessed as survival rate at 25 to 250 uM after 72 hrs by trypan blue assay; settings: mouse
In short: (§8)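 Trypan Blue exclusion assay. BMDM (4 × 10^5/well) or L929 fibroblasts (5 × 10^4/well) incubated 72 h with 25–1000 μM compound, with DMSO diluent controls. Cells then mixed 1:1 with 0.4% Trypan Blue and live and dead cells counted in a hemocytometer. Survival ratio calculated against controls at each concentration.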

Leishmania amazonensis = assay: Antileishmanial activity against Leishmania amazonensis MHOM/BR/76/MA-76 intracellular amastigotes infected in BALB/c mouse peritoneal macrophages incubated for 24 hrs by Giemsa staining based light microscopy; assay type: functional, organism-based; settings: MHOM/BR/76/MA-76, 24 h
Leishmania donovani [20] = assay: Antileishmanial activity against Leishmania donovani MHOM/IN/00/LEM138 infected in mouse BMDM cells assessed as reduction in infection at 150 uM after 48 hrs; assay type: functional; settings: MHOM/IN/00/LEM138, BMDM; in short: as §6
[21] = Cytotoxicity against mouse L929 cells assessed as survival rate at 500 uM after 72 hrs by trypan blue assay; assay type: cell-based; settings: read-out: Survival; in short: as §8
Mus musculus [22] = assay: Toxicity in Balb/c mouse assessed as changes in plasma biochemical changes at 50 and 200 mg/kg, po; settings: in vivo
Leishmania infantum [23] = assay: Antileishmanial activity against Leishmania infantum promastigotes infected in Balb/c mouse assessed as reduction parasite load in spleen at 50 mg/kg, po dosed daily starting 28 days after infection for 14 days by real-time PCR relative to control
[24] = Cytotoxicity against mouse L929 cells assessed as survival rate at 25 to 250 uM after 72 hrs by trypan blue assay; assay type: cell-based; settings: read-out: Survival; in short: as §8
Leishmania infantum [25] = assay: Antileishmanial activity against Leishmania infantum promastigotes; assay type: functional, organism-based
Mus musculus [26] = assay: Toxicity in ICR (CD1) mouse at 1000 mg/kg, po; assay type: organism-based; settings: in vivo; in short: as §5
Leishmania donovani [27] = assay: Antileishmanial activity against Leishmania donovani MHOM/IN/00/LEM138 infected in mouse BMDM cells assessed as reduction in intracellular amastigotes after 48 hrs; assay type: functional, organism-based; in short: as §7
Leishmania infantum [28] = assay: Antileishmanial activity against Leishmania infantum promastigotes infected in Balb/c mouse assessed as reduction parasite load in liver at 50 mg/kg, po dosed daily starting 28 days after infection for 14 days by real-time PCR relative to control
Leishmania infantum [29] = assay: Antileishmanial activity against Leishmania infantum promastigotes infected in Balb/c mouse assessed as parasite load in liver at 200 mg/kg, po dosed daily starting 28 days after infection for 14 days by real-time PCR
Leishmania infantum [30] = assay: Antileishmanial activity against Leishmania infantum promastigotes infected in Balb/c mouse assessed as parasite load in spleen at 200 mg/kg, po dosed daily starting 28 days after infection for 14 days by real-time PCR
[31] = Cytotoxicity against mouse L929 cells assessed as survival rate at 1000 uM after 72 hrs by trypan blue assay; assay type: cell-based; settings: read-out: Survival; in short: as §8
L929 [32] = assay: as §3; assay type: cell-based; settings: l929, 72 h; in short: as §4
[33] = Leishmania infantum, MHOM/ES/2007/DP532JFJ, BMDM, 48 h
[34] = Leishmania donovani, MHOM/IN/00/LEM138, BMDM, 48 h

## MEGLUMINE ANTIMONATE [listing 1 of 2 here]
L929 [1]
  Ratio CC50/IC50: 2
Leishmania infantum [2]
  inhibition: inactive
Leishmania infantum [3]
  inhibition: Active
L929 [4]
  Ratio CC50/IC50: 3
Leishmania infantum [5]
  inhibition: Active
Leishmania infantum [6]
  Activity: Active

## CC(C)=CCC[C@@](C)(O)[C@@H]1CC=C(C)CC1
Leishmania infantum [7]
  inhibition: inactive
[8]
  CC50 at 72 h: > 1000 µM
[9]
  CC50 at 24 h: 452 µM
[10]
  LD50: 14000 mg/kg
[11]
  Ratio CC50/IC50: >17
Mus musculus [12]
  Activity: Non-toxic
Mus musculus [13]
  Activity: Non-toxic
Leishmania infantum [14]
  inhibition at 150 µM: 85%
Leishmania infantum [15]; [33]
  IC50: 56.9 µM
Mus musculus [16]
  Activity: Non-toxic
[17]
  CC50: > 150 µM
[18]
  Ratio CC50/IC50: >25
[19]
  Activity: Non-toxic
Leishmania amazonensis
  IC50: 48 µM
Leishmania donovani [20]
  inhibition at 150 µM: 89%
[21]
  viability at 72 h, 500 µM: 86.7%
Mus musculus [22]
  Activity: Non-toxic
Leishmania infantum [23]
  inhibition: Active
[24]
  viability at 72 h, up to 250 µM: 100%
Leishmania infantum [25]
  IC50: 49 µM
Mus musculus [26]
  Activity: Non-toxic
Leishmania donovani [27]; [34]
  IC50: 39.4 µM
Leishmania infantum [28]
  inhibition: Active
Leishmania infantum [29]
  inhibition: Active
Leishmania infantum [30]
  inhibition: Active
[31]
  viability at 72 h, 1000 µM: 62.3%

## N=C(N)c1ccc(OCCCCCOc2ccc(C(=N)N)cc2)cc1.O=S(=O)(O)CCO
[8]
  CC50 at 72 h: 6.1 µM
[11]
  Ratio CC50/IC50: 4
Leishmania infantum [15]; [33]
  IC50: 1.5 µM
[18]
  Ratio CC50/IC50: 7
Leishmania donovani [27]; [34]
  IC50: 0.88 µM

## MEGLUMINE ANTIMONATE [listing 2 of 2 here]
L929 [32]
  CC50: 273 µM
Leishmania infantum [15]; bmdm
  IC50: 144 µM
Leishmania donovani [27]; bmdm
  IC50: 96.4 µM
